# Measured values: ChEMBL document CHEMBL1772948, “Chemistry and biology of macrolide antiparasitic agents” (J Med Chem, 2011)
# The source made the active and inactive calls. The rule behind the calls is not given here.
# Assays:
# Toxoplasma gondii [1] = test: Antiparasitic activity against yellow fluorescent protein expressing Toxoplasma gondii 2F-1 treated immediately after infection for 48 hrs followed by reinoculated into fresh HFF monolayers measured after 48 hrs; assay type: functional, organism-based; details: 2F-1, 48 h
# Outline: (§1)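 Two-cycle protocol in HFF at 37 °C, 5% CO2, DMEM with 10% FBS. "0h": compound added with parasites, 48 h. "6h": parasites pre-incubated 6 h, uninvaded parasites removed, fresh medium with compound added, 42 h. Released tachyzoites were then harvested, purified and inoculated into fresh HFF without compound for the 2nd cycle. At least triplicate.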
# Toxoplasma gondii [2] = test: Antiparasitic activity against green fluorescent protein expressing […] deficient Toxoplasma gondii RH infected in HFF assessed as decrease in density of parasitophorous vacuoles at 10 uM treated immediately after infection measured after 24 hrs by microscopic analysis; assay type: functional, organism-based
# Outline: (§2)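 GFP T. gondii RHΔhxgprt in HFF, compound (10 μM) added either with the inoculum ("0h") or after 6 h pre-infection and washing ("6h"); vacuoles per microscope field scored at 24 h, at least 20 random fields from each of three experiments.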
# Bacillus subtilis = test: Antibacterial activity against Bacillus subtilis; assay type: functional
# Toxoplasma gondii [3] = test: Antiparasitic activity against yellow fluorescent protein expressing Toxoplasma gondii 2F-1 infected in HFF treated 6 hrs after infection measured after 48 hrs; assay type: functional, organism-based
# Toxoplasma gondii [4] = test: Antiparasitic activity against yellow fluorescent protein expressing Toxoplasma gondii 2F-1 infected in HFF treated immediately after infection measured after 48 hrs; assay type: functional, organism-based; details: 2F-1, 48 h
# HFF = test: Cytotoxicity against HFF after 48 hrs by MTS assay; assay type: cell-based; details: human
# Outline: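 Low-passage HFF seeded in 96-well plates and incubated 24h at 37 °C, then exposed to varying macrolide concentrations for 2 days; medium replaced with fresh medium plus MTS, 4h at 37 °C, absorbance 490 nm; CC50 = dose reducing viability by 50%.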
# Toxoplasma gondii [5] = test: Antiparasitic activity against yellow fluorescent protein expressing Toxoplasma gondii 2F-1 treated 6 hrs after infection for 42 hrs followed by reinoculated into fresh HFF monolayers measured after 48 hrs; assay type: functional, organism-based; outline: as §1
# Toxoplasma gondii [6] = test: Antiparasitic activity against green fluorescent protein expressing […] deficient Toxoplasma gondii RH infected in HFF assessed as decrease in density of parasitophorous vacuoles at 10 uM treated 6 hrs after infection measured after 24 hrs by microscopic analysis; assay type: functional, organism-based; outline: as §2
# Toxoplasma gondii [7] = test: (§3) Antiparasitic activity against clindamycin-resistant Toxoplasma gondii 4 infected in HFF assessed as reduction of ycf24/UPRT genes copy number ratio at 10 uM treated for 48 hrs immediately after infection followed by reinoculated into fresh HFF monolayers measured after 48 hrs by RT-PCR analysis; assay type: functional
# Outline: (§4)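 Tachyzoites were seeded on confluent HFF in 6-well plates at 2×10^5 per well, in DMEM with 10% FBS and 1% PS at 37 °C, 5% CO2. Compound was added together with the parasite inoculum, and cultures ran 48 h. Harvested tachyzoites were reinoculated into fresh HFF without drug for a second cycle. Parasites were pelleted by centrifugation and the plastid ycf24 to nuclear UPRT copy ratio was read by qPCR (40 cycles, 94 °C 3 s / 60 °C 30 s). At least triplicate.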
# Toxoplasma gondii [8] = test: Antiparasitic activity against green fluorescent protein expressing hwgprt deficient Toxoplasma gondii RH infected in HFF at 5 to 50 uM treated immediately after infection measured after 48 hrs followed by reinoculated into fresh HFF monolayers measured after 48 hrs; assay type: functional, organism-based
# Toxoplasma gondii [9] = test: as §3, with “against green fluorescent protein expressing […] deficient” for “against clindamycin-resistant”, “gondii RH” for “gondii 4”, “at 1” for “at 10”; assay type: functional
# Outline: as §4, with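 “CO2.” for “CO2. Compound was added together with the parasite inoculum, and cultures ran 48 h.”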
# Toxoplasma gondii [10] = test: (§5) Antiparasitic activity against clindamycin-resistant Toxoplasma gondii 4 infected in HFF assessed as reduction of ycf24/UPRT genes copy number ratio at 10 uM treated for 48 hrs after 6 hrs infection followed by reinoculated into fresh HFF monolayers measured after 48 hrs by RT-PCR analysis; assay type: functional
# Outline: (§6)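 Tachyzoites were seeded on confluent HFF monolayers in 6-well plates at 2×10^5 per well, in DMEM with 10% FBS and 1% PS at 37 °C, 5% CO2. After 6 h pre-infection, the medium was replaced with medium containing compound for 42 h. Released parasites were reinoculated into fresh HFF without drug for 48 h, collected by centrifugation, and measured by qPCR as the ratio of plastid ycf24 to nuclear UPRT copies. At least triplicate.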
# Toxoplasma gondii [11] = test: Antiparasitic activity against green fluorescent protein expressing hwgprt deficient Toxoplasma gondii RH infected in HFF at 5 to 50 uM treated immediately after infection measured after 48 hrs; assay type: functional, organism-based
# Outline: (§7)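 GFP-expressing RHΔhxgprt tachyzoites were grown on HFF on glass coverslips in 12-well plates (2×10^4/well). Compound was added either with the parasites ("0h", 48 h) or after a 6 h pre-infection and medium change ("6h", 42 h). Parasites per vacuole were counted by fluorescence microscopy in at least 50 random vacuoles per well. Three independent experiments.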
# Toxoplasma gondii [12] = test: as §5, with “against green fluorescent protein expressing hwgprt deficient” for “against clindamycin-resistant”, “gondii RH” for “gondii 4”, “at 0.1” for “at 10”; assay type: functional; outline: as §6
# Toxoplasma gondii [13] = test: Antiparasitic activity against Toxoplasma gondii 2F-1 expressing yellow fluorescent protein infected in HFF after 4 days; assay type: functional, organism-based; details: 2F-1, 96 h
# Toxoplasma gondii [14] = test: Antiparasitic activity against green fluorescent protein expressing […] deficient Toxoplasma gondii RH infected in HFF at 5 to 50 uM treated 6 hrs after infection measured after 48 hrs; assay type: functional, organism-based; outline: as §7
# Toxoplasma gondii [15] = test: Antiparasitic activity against green fluorescent protein expressing hwgprt deficient Toxoplasma gondii RH infected in HFF assessed as reduction of ycf24/UPRT genes copy number ratio at 10 uM treated for 42 hrs starting 6 hrs after infection followed by reinoculated into fresh HFF monolayers measured after 48 hrs by RT-PCR analysis
# Toxoplasma gondii [16] = test: (§8) Antiparasitic activity against clindamycin-resistant Toxoplasma gondii 4 infected in HFF assessed as reduction of ycf24/UPRT genes copy number ratio at 1 uM treated for 48 hrs after 6 hrs infection followed by reinoculated into fresh HFF monolayers measured after 48 hrs by RT-PCR analysis; assay type: functional
# Toxoplasma gondii [17] = test: Antiparasitic activity against green fluorescent protein expressing […] deficient Toxoplasma gondii RH infected in HFF assessed as parasite doubling time at 5 to 50 uM treated immediately after infection measured after 48 hrs; assay type: functional
# Outline: (§9)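 HFF were grown on glass coverslips in 12-well plates and infected with 2×10^4 GFP tachyzoites per well. Compound was added with the inoculum; the first cycle ran 48 h, and the second cycle ran in fresh HFF without drug. Parasites per vacuole were counted by fluorescence microscopy, at least 50 random vacuoles per well, to derive doubling time. Three independent experiments.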
# Toxoplasma gondii [18] = test: as §8, with “against green fluorescent protein expressing hwgprt deficient” for “against clindamycin-resistant”, “gondii RH” for “gondii 4”; assay type: functional
# Toxoplasma gondii [19] = test: Antiparasitic activity against clindamycin-resistant Toxoplasma gondii 4 infected in HFF assessed as reduction of ycf24/UPRT genes copy number ratio at 0.1 uM treated for 48 hrs after 6 hrs infection followed by reinoculated into fresh HFF monolayers measured after 48 hrs by RT-PCR analysis; assay type: functional; outline: as §6
# Toxoplasma gondii [20] = test: Antiparasitic activity against green fluorescent protein expressing […] deficient Toxoplasma gondii RH infected in HFF at 5 to 50 uM treated 6 hrs after infection measured after 48 hrs followed by reinoculated into fresh HFF monolayers measured after 48 hrs; assay type: functional, organism-based; outline: as §7
# Toxoplasma gondii [21] = test: Antiparasitic activity against clindamycin-resistant Toxoplasma gondii 4 infected in HFF assessed as reduction of ycf24/UPRT genes copy number ratio at 1 uM treated for 48 hrs immediately after infection followed by reinoculated into fresh HFF monolayers measured after 48 hrs by RT-PCR analysis; assay type: functional
# Outline: as §4, with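 “CO2.” for “CO2. Compound was added together with the parasite inoculum, and cultures ran 48 h.”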
# Toxoplasma gondii [22] = test: Antiparasitic activity against green fluorescent protein expressing hwgprt deficient Toxoplasma gondii RH infected in HFF assessed as reduction of ycf24/UPRT genes copy number ratio at 10 uM […] followed by reinoculated into fresh HFF monolayers measured after 48 hrs by RT-PCR analysis; assay type: functional
# Toxoplasma gondii [23] = test: Antiparasitic activity against green fluorescent protein expressing […] deficient Toxoplasma gondii RH assessed as parasite doubling time at 5 to 50 uM treated immediately after infection for 48 hrs followed by reinoculated into fresh HFF monolayers measured after 48 hrs; assay type: functional; outline: as §9
# Toxoplasma gondii [24] = test: Antiparasitic activity against clindamycin-resistant Toxoplasma gondii 4 infected in HFF assessed as reduction of ycf24/UPRT genes copy number ratio at 0.1 uM treated for 48 hrs immediately after infection followed by reinoculated into fresh HFF monolayers measured after 48 hrs by RT-PCR analysis; assay type: functional; outline: as §4
# Toxoplasma gondii [25] = test: (§10) Antiparasitic activity against green fluorescent protein expressing […] deficient Toxoplasma gondii RH infected in HFF assessed as reduction of ycf24/UPRT genes copy number ratio at 0.1 uM treated for 48 hrs immediately after infection followed by reinoculated into fresh HFF monolayers measured after 48 hrs by RT-PCR analysis; assay type: functional; outline: as §4
# Toxoplasma gondii [26] = test: as §10, with “5” for “0.1”; assay type: functional, organism-based; outline: as §4
# Toxoplasma gondii [27] = test: Antiparasitic activity against clindamycin-resistant Toxoplasma gondii 4 infected in HFF assessed as reduction of ycf24/UPRT genes copy number ratio at 5 uM treated for 48 hrs after 6 hrs infection followed by reinoculated into fresh HFF monolayers measured after 48 hrs by RT-PCR analysis; assay type: functional, organism-based
# Toxoplasma gondii [28] = test: Antiparasitic activity against green fluorescent protein expressing […] deficient Toxoplasma gondii RH infected in HFF assessed as reduction of ycf24/UPRT genes copy number ratio at 5 uM treated for 48 hrs after 6 hrs infection followed by reinoculated into fresh HFF monolayers measured after 48 hrs by RT-PCR analysis; assay type: functional, organism-based
# Outline: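 HFF monolayers infected with RHΔhxgprt (or Clin^R-4) in 6-well plates; after 6 h medium changed and compound present 42 h; at 48 h parasites reinoculated into fresh HFF for 48 h without compound; parasites pelleted at 2,000 rpm 10 min; qPCR (94 °C 20 s, then 40 cycles 94 °C 3 s/60 °C 30 s) plastid ycf24 vs nuclear UPRT copy ratio.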
# Toxoplasma gondii [29] = test: Antiparasitic activity against clindamycin-resistant Toxoplasma gondii 4 infected in HFF assessed as reduction of ycf24/UPRT genes copy number ratio at 5 uM treated for 48 hrs immediately after infection followed by reinoculated into fresh HFF monolayers measured after 48 hrs by RT-PCR analysis; assay type: functional, organism-based; outline: as §4
MIC (Bacillus subtilis) [µM],Compound,IC50 (Toxoplasma gondii [1]) [nM],Activity (Toxoplasma gondii [2]),IC50 (Toxoplasma gondii [3]) [µM],IC50 (Toxoplasma gondii [4]) [µM],CC50 (HFF) [µM],IC50 (Toxoplasma gondii [5]) [nM],Ratio (Toxoplasma gondii [9]),Ratio (Toxoplasma gondii [16]),Ratio (Toxoplasma gondii [18]),Ratio (Toxoplasma gondii [21]),further results
0.3,CC[C@H]1OC(=O)[C@H](C)[C@@H](O[C@H]2C[C@@](C)(OC)[C@@H](O)[C@H](C)O2)[C@H](C)[C@@H](O[C@@H]2O[C@H](C)C[C@H](N(C)C)[C@H]2O)[C@](C)(O)C[C@@H](C)CN(Cc2ccc(F)cc2)[C@H](C)[C@@H](O)[C@]1(C)O,500,Active,9,6,31,700,–,–,–,–,–
0.6,CC[C@H]1OC(=O)[C@H](C)[C@@H](O[C@H]2C[C@@](C)(OC)[C@@H](O)[C@H](C)O2)[C@H](C)[C@@H](O[C@@H]2O[C@H](C)C[C@H](N(C)C)[C@H]2O)[C@](C)(O)C[C@@H](C)CN(CCCc2ccccc2)[C@H](C)[C@@H](O)[C@]1(C)O,600,Active,8,4,33,600,–,–,–,–,–
0.3,CC[C@H]1OC(=O)[C@H](C)[C@@H](O[C@H]2C[C@@](C)(OC)[C@@H](O)[C@H](C)O2)[C@H](C)[C@@H](O[C@@H]2O[C@H](C)C[C@H](N(C)C)[C@H]2O)[C@](C)(O)C[C@@H](C)CN(CC2CCCCC2)[C@H](C)[C@@H](O)[C@]1(C)O,600,Active,12,7,36,600,–,–,–,–,–

# The next lines start with the compound.
Compound,MIC (Bacillus subtilis) [µM],IC50 (Toxoplasma gondii [1]) [nM],Activity (Toxoplasma gondii [2]),IC50 (Toxoplasma gondii [3]) [µM],IC50 (Toxoplasma gondii [4]) [µM],CC50 (HFF) [µM],IC50 (Toxoplasma gondii [5]) [nM],Ratio (Toxoplasma gondii [9]),Ratio (Toxoplasma gondii [16]),Ratio (Toxoplasma gondii [18]),Ratio (Toxoplasma gondii [21]),further results
CC[C@H]1OC(=O)[C@H](C)[C@@H](O[C@H]2C[C@@](C)(OC)[C@@H](O)[C@H](C)O2)[C@H](C)[C@@H](O[C@@H]2O[C@H](C)C[C@H](N(C)C)[C@H]2O)[C@](C)(O)C[C@@H](C)CN(C)[C@H](C)[C@@H](O)[C@]1(C)O [AZITHROMYCIN],0.15,600,inactive,44,29,174,600,7,3,3,8,Activity (Toxoplasma gondii [6]): inactive; Ratio (Toxoplasma gondii [7]): 10; Activity (Toxoplasma gondii [8]): Active; Ratio (Toxoplasma gondii [10]): 4; Activity (Toxoplasma gondii [11]): Active; Ratio (Toxoplasma gondii [12]): 15; IC50 (Toxoplasma gondii [13]): 20 µM; Activity (Toxoplasma gondii [14]): Active; Ratio (Toxoplasma gondii [15]): 10; Time (Toxoplasma gondii [17]): 9.5 h; Ratio (Toxoplasma gondii [19]): 13; Activity (Toxoplasma gondii [20]): Active; Ratio (Toxoplasma gondii [22]): 3; Time (Toxoplasma gondii [23]): >16 h; Ratio (Toxoplasma gondii [24]): 18; Ratio (Toxoplasma gondii [25]): 7
SPIRAMYCIN,–,–,–,–,–,–,–,–,–,–,–,Ratio (Toxoplasma gondii [26]): 8; Ratio (Toxoplasma gondii [27]): 3; Ratio (Toxoplasma gondii [28]): 5; Ratio (Toxoplasma gondii [29]): 8
CCc1nc(N)nc(N)c1-c1ccc(Cl)cc1 [PYRIMETHAMINE],–,–,–,–,–,–,–,29,23,22,27,–
